Reference: ChEMBL document CHEMBL4765435, “Synthesis and in vitro anti-bladder cancer activity evaluation of quinazolinyl-arylurea derivatives” (Eur J Med Chem, 2020)
Active and inactive are the calls of the source. The calls are words filed in the database; no cut-off is given here.

Tests used:
T-24 [1] = test: Induction of ferroptosis in human T-24 cells assessed as downregulation of xCT at >= 6 uM incubated for >= 10 hrs by Western blot analysis; assay type: functional, cell-based; settings: dose microM >=6, time hrs >=10
T-24 [2] = test: Induction of apoptosis in human T-24 cells assessed as increase in vZAD-reduced caspase-8 activation pretreated with vZAD for 1 hr followed by compound addition and measured upto 8 hrs by Western blot analysis; assay type: functional, cell-based; settings: dose 2-10 µM, time hrs <=8
T-24 [3] = test: Induction of autophagy in human T-24 cells assessed as decrease in p62 level at 6 uM in presence of rapamycin incubated for 12 hrs by Western blot analysis; assay type: functional, cell-based
[4] = Selectivity index, ratio of IC50 for cytotoxicity against human HCV-29 cells to IC50 for cytotoxicity against human T-24 cells
Summary of the method: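 SI is the ratio of IC50 in the non-tumoral cell line to IC50 in the tumoral T24 line, both from proliferation-inhibition assays.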

T-24 [5] = test: Induction of ROS accumulation in human T-24 cells at 8 uM incubated for 16 hrs by DCFH-DA dye based luminescence spectrometry relative to control; assay type: functional
Summary of the method: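 T24 cells loaded with the DCF probe after exposure to 4, 8 or 12 μM, sampled at times up to 16 h. Intracellular DCF fluorescence is quantified on a luminescence spectrometer and expressed as % of the negative control.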

T-24 [6] = test: Induction of apoptosis in human T-24 cells assessed as necrotic cells at 3 uM incubated for 8 hrs by annexin V-FITC and PI staining based flow cytometry analysis (reference value: 0.84 %); assay type: functional
T-24 [7] = test: Induction of ferroptosis in human T-24 cells assessed as increase in IREB2 expression by Western blot analysis; assay type: functional, cell-based; settings: dose 6-12 µM
T-24 [8] = test: Induction of ferroptosis in human T-24 cells assessed as reduction in cellular GSH level at 6 uM incubated for 12 hrs by DTNB reagent based assay; assay type: functional, cell-based
T-24 [9] = test: Induction of apoptosis in human T-24 cells assessed as downregulation of Bcl2 at 2 to 6 uM measured upto 8 hrs by Western blot analysis; assay type: functional, cell-based; settings: dose 2-6 µM, time hrs <=8
T-24 [10] = test: Induction of ferroptosis in human T-24 cells assessed as cellular GPx4 level at 12 uM by HPLC-EC analysis (reference value: 1.71 +/- 0.07 U/mg); assay type: functional
T-24 [11] = test: Induction of autophagy in human T-24 cells assessed as increase in autophagosomes at 6 uM measured upto 24 hrs by MDC-EB staining based confocal laser scanning microscopic analysis; assay type: functional, cell-based; settings: time hrs <=24, TDE = time-dependent effect
Summary of the method: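 Autophagic vacuoles in T24 cells exposed to 6 μM are visualised by MDC blue fluorescence under confocal laser scanning microscopy over a time course up to 24 h. Autophagosomes per cytoplasm area are quantified, with or without co-incubation with rapamycin.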

O=C(Nc1cccc(CNc2ncnc3ccccc23)c1)Nc1ccc(Cl)c(Cl)c1
Activity (T-24 [1]): Active
Activity (T-24 [2]): Dose-dependent effect
Activity (T-24 [3]): Active
Ratio IC50 [4]: 5.84
Activity (T-24 [5]): 213.3%
Activity (T-24 [6]): 3.89%
Activity (T-24 [7]): Dose-dependent effect
Activity (T-24 [8]): Active
Activity (T-24 [9]): Active
Activity (T-24 [10]): 1.27 U/mg
Activity (T-24 [11]): Tde
